Measurements: ChEMBL document CHEMBL1145359, “Synthesis and anticonvulsant activity of 4-(2-(2,6-dimethylphenylamino)-2-oxoethylamino)-N-(substituted)butanamides: a pharmacophoric hybrid approach” (Bioorg Med Chem Lett, 2007)
Activity calls are given as the source filed them.

Experiments:
[1] = system: Mus musculus; experiment: Anticonvulsant activity against maximal-electroshock-induced seizure in mouse at 100 mg/kg, ip after 0.5 hrs; format: functional, organism-based; parameters: dose 100 mg/kg
Summary of the method: (§1)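 Mice received the compound intraperitoneally at 30, 100 or 300 mg/kg and were challenged with maximal electroshock 0.5 h later, scoring prevention of seizure spread. The value recorded is the minimum dose protecting half or more of the mice. A dash means no activity up to 300 mg/kg. A vehicle-treated control group was included.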

[2] = system: Mus musculus; experiment: Anticonvulsant activity against subcutaneous pentylenetetrazole-induced seizure in mouse at 300 mg/kg, ip after 0.5 hrs; format: functional, organism-based; parameters: dose 300 mg/kg
Summary of the method: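 Intraperitoneal dosing in mice at 30, 100 or 300 mg/kg, followed 0.5 h later by a subcutaneous pentylenetetrazole challenge, scoring protection against seizures (a seizure-threshold test). The value recorded is the minimum dose active in half or more of the mice. A dash means no activity at 300 mg/kg. A vehicle-treated control group was included.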

[3] = system: Mus musculus; experiment: Anticonvulsant activity against subcutaneous picrotoxin-induced seizure in mouse at 30 mg/kg, ip after 0.5 hrs; format: functional, organism-based; parameters: dose 30 mg/kg
Summary of the method: (§2)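 Mice given intraperitoneal doses of 30, 100 and 300 mg/kg, with a vehicle-only control, then challenged with subcutaneous picrotoxin. Protection assessed at 0.5 h and 4 h after dosing. Recorded value is the lowest dose protecting half or more of the animals; a dash means no activity at 300 mg/kg.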

[4] = system: Mus musculus; experiment: Anticonvulsant activity against subcutaneous picrotoxin-induced seizure in mouse at 30 mg/kg, ip after 4 hrs; format: functional, organism-based; parameters: dose 30 mg/kg; summary of the method: as §2
[5] = system: Mus musculus; experiment: Acute neurotoxicity in mouse at 300 mg/kg, ip after 0.5 hrs by rotarod test; format: toxicity, organism-based; parameters: dose 300 mg/kg, route intraperitoneal; conditions: in vivo
Summary of the method: (§3)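 Mice dosed intraperitoneally at 30, 100 and 300 mg/kg; motor impairment scored at 0.5 h and 4 h after dosing. The value recorded is the minimum dose at which the effect appeared in half or more of the mice. A dash means no effect at the top dose of 300 mg/kg. A vehicle-treated control group was included.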

[6] = system: Mus musculus; experiment: Acute neurotoxicity in mouse at 300 mg/kg, ip after 4 hrs by rotarod test; format: toxicity, organism-based; parameters: dose 300 mg/kg, route intraperitoneal; conditions: in vivo; summary of the method: as §3
[7] = system: Mus musculus; experiment: Anticonvulsant activity against subcutaneous pentylenetetrazole-induced seizure in mouse at 30 mg/kg, ip after 0.5 hrs; format: functional, organism-based; parameters: dose 30 mg/kg
Summary of the method: (§4)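 Mice dosed intraperitoneally at 30, 100 and 300 mg/kg, with a vehicle-treated control, then challenged with subcutaneous pentylenetetrazole to detect elevation of seizure threshold. Read 0.5 h after dosing.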

[8] = system: Mus musculus; experiment: Anticonvulsant activity against subcutaneous picrotoxin-induced seizure in mouse at 10 mg/kg, ip after 0.5 hrs; format: functional, organism-based; parameters: dose 10 mg/kg
[9] = system: Mus musculus; experiment: Anticonvulsant activity against maximal-electroshock-induced seizure in mouse at 300 mg/kg, ip after 0.5 hrs; format: functional, organism-based; parameters: dose 300 mg/kg; summary of the method: as §1
[10] = system: Mus musculus; experiment: Anticonvulsant activity against subcutaneous picrotoxin-induced seizure in mouse at 100 mg/kg, ip after 0.5 hrs; format: functional, organism-based; parameters: dose 100 mg/kg; summary of the method: as §2
[11] = system: Mus musculus; experiment: Anticonvulsant activity against subcutaneous picrotoxin-induced seizure in mouse at 100 mg/kg, ip after 4 hrs; format: functional, organism-based; parameters: dose 100 mg/kg; summary of the method: as §2
[12] = system: Mus musculus; experiment: Acute neurotoxicity in mouse at 100 mg/kg, ip after 0.5 hrs by rotarod test; format: toxicity, organism-based; parameters: dose 100 mg/kg, route intraperitoneal; conditions: in vivo; summary of the method: as §3
[13] = system: Mus musculus; experiment: Acute neurotoxicity in mouse at 100 mg/kg, ip after 4 hrs by rotarod test; format: toxicity, organism-based; parameters: dose 100 mg/kg, route intraperitoneal; conditions: in vivo; summary of the method: as §3
[14] = system: Mus musculus; experiment: Anticonvulsant activity against subcutaneous pentylenetetrazole-induced seizure in mouse at 100 mg/kg, ip after 0.5 hrs; format: functional, organism-based; parameters: dose 100 mg/kg; summary of the method: as §4
[15] = system: Mus musculus; experiment: Anticonvulsant activity against subcutaneous picrotoxin-induced seizure in mouse at 300 mg/kg, ip after 4 hrs; format: functional, organism-based; parameters: dose 300 mg/kg; summary of the method: as §2
[16] = system: Mus musculus; experiment: Anticonvulsant activity against maximal-electroshock-induced seizure in mouse at 30 mg/kg, ip after 0.5 hrs; format: functional, organism-based; parameters: dose 30 mg/kg; summary of the method: as §1

For `Cc1cccc(C)c1NC(=O)CNCCCC(=O)Nc1ccccc1Br`, the Activity [1] was “Active”, the Activity [2] was “inactive” and the Activity [3] was “Active”. For the same molecule, the Activity [4] was “Active”, the Activity [5] was “Active” and the Activity [6] was “Active”.

`Cc1cccc(C)c1NC(=O)CCCNCC(=O)Nc1c(C)cccc1C` was tested, and the Activity [1] was “Active”, the Activity [7] was “Active” and the Activity [8] was “Active”. For the same molecule, the Activity [4] was “Active”, the Activity [5] was “Active” and the Activity [6] was “Not Active”.

With `Cc1cccc(C)c1NC(=O)CNCCCC(=O)N(C)C` the Activity [9] was “inactive”, the Activity [2] was “inactive” and the Activity [10] was “Active”. The Activity [11] was “Active”, the Activity [5] was “Not Active” and the Activity [6] was “Active”.

In the case of `Cc1cccc(C)c1NC(=O)CNCCCC(=O)Nc1cccc(Cl)c1C`, the Activity [1] is reported as “Active”, the Activity [2] is reported as “inactive” and the Activity [10] is reported as “Active”. The Activity [11] was “Active”, the Activity [5] was “Active” and the Activity [6] was “Not Active”.

For `Cc1cccc(C)c1NC(=O)CNCCCC(=O)N1CCC(C)CC1`, the Activity [9] was “inactive”, the Activity [2] was “inactive” and the Activity [10] was “Active”. The Activity [11] was “Active”, the Activity [12] was “Active” and the Activity [13] was “Active”.

With `CCCCN(CCCC)C(=O)CCCNCC(=O)Nc1c(C)cccc1C` the Activity [1] was “Active”, the Activity [2] was “inactive” and the Activity [3] was “Active”. For the same molecule, the Activity [11] was “Active”, the Activity [5] was “Active” and the Activity [6] was “Not Active”.

For `CCC1(C)CC(=O)NC1=O` (centres undefined) [ETHOSUXIMIDE], the Activity [9] was “inactive”, the Activity [14] was “Active” and the Activity [15] was “inactive”. The Activity [5] was “Not Active” and the Activity [6] was “Not Active”.

`Cc1cccc(C)c1NC(=O)CNCCCC(=O)Nc1ccccc1` was tested, and the Activity [1] was “Active”, the Activity [2] was “inactive” and the Activity [10] was “Active”. For the same molecule, the Activity [15] was “inactive”, the Activity [5] was “Active” and the Activity [6] was “Active”.

`O=C1NC(=O)C(c2ccccc2)(c2ccccc2)N1` [PHENYTOIN] was tested, and the Activity [16] was “Active”, the Activity [2] was “inactive” and the Activity [15] was “inactive”. The Activity [12] was “Active” and the Activity [13] was “Active”.

In the case of `Cc1cccc(C)c1NC(=O)CNCCCC(=O)N(c1ccccc1)c1ccccc1`, the Activity [9] is reported as “Active”, the Activity [2] is reported as “inactive” and the Activity [10] is reported as “Active”. The Activity [15] was “Active”, the Activity [5] was “Active” and the Activity [6] was “Not Active”.

For `Cc1cccc(C)c1NC(=O)CNCCCC(=O)N1CCCCC1`, the Activity [1] was “Active”, the Activity [2] was “inactive” and the Activity [10] was “Active”. For the same molecule, the Activity [15] was “inactive”, the Activity [12] was “Active” and the Activity [6] was “Active”.

In the case of `Cc1cccc(C)c1NC(=O)CNCCCC(=O)O`, the Activity [1] is reported as “Active”, the Activity [2] is reported as “inactive” and the Activity [3] is reported as “Active”. For the same molecule, the Activity [11] was “Active”, the Activity [5] was “Active” and the Activity [6] was “Not Active”.

In the case of `Cc1ccc(NC(=O)CCCNCC(=O)Nc2c(C)cccc2C)c(C)c1`, the Activity [1] is reported as “Active”, the Activity [2] is reported as “Active” and the Activity [10] is reported as “Active”. The Activity [11] was “Active”, the Activity [5] was “Active” and the Activity [6] was “Active”.

With `CCC1(c2ccccc2)C(=O)NC(=O)NC1=O` [PHENOBARBITAL] the Activity [1] was “Active”, the Activity [7] was “Active” and the Activity [3] was “Active”. The Activity [11] was “Active”, the Activity [12] was “Active” and the Activity [6] was “Active”.

For `Cc1cccc(C)c1NC(=O)CNCCCC(=O)N1CCN(c2cccc(C(F)(F)F)c2)CC1`, the Activity [9] was “inactive”, the Activity [2] was “inactive” and the Activity [3] was “Active”. The Activity [11] was “Active”, the Activity [5] was “Not Active” and the Activity [6] was “Not Active”.

`Cc1cccc(NC(=O)CCCNCC(=O)Nc2c(C)cccc2C)c1` was tested, and the Activity [9] was “inactive”, the Activity [2] was “inactive” and the Activity [3] was “Active”. The Activity [11] was “Active”, the Activity [5] was “Active” and the Activity [6] was “Not Active”.
